In ChEMBL document CHEMBL4261635, “Simplified lipid II-binding antimicrobial peptides: Design, synthesis and antimicrobial activity of bioconjugates of nisin rings A and B with pore-forming peptides” (2018):
≈ marks a conversion by molar mass, not a printed value. Calls of active or inactive are those of the source. The calls are words filed in the database; no cut-off is given here. Where a SMILES comes first, the peptide text is derived from it. [ ]: non-standard residue; d: D form. Nspe = C[C@H](NCC(=O)O)c1ccccc1; Nlys = NCCCCNCC(=O)O

Key:
Micrococcus luteus [1] = test: Antibacterial activity against Micrococcus luteus at 1 mg/ml after 48 hrs by agar well diffusion method; assay type: functional, organism-based
In short: (§1)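 Compounds dissolved at 1 mg/mL in sterile water; 25 μL placed in 8 mm wells punched in LB agar plates spread with 100 μL overnight culture (grown at 37 °C in Nutrient Broth No. 2 with shaking). Plates incubated 48 h at 37 °C (M. luteus initially at 30 °C, later 37 °C); activity scored as a visible zone of growth inhibition.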

Escherichia coli = test: Antibacterial activity against Escherichia coli at 1 mg/ml after 48 hrs by agar well diffusion method; assay type: functional, organism-based; in short: as §1
Pseudomonas aeruginosa = test: Antibacterial activity against Pseudomonas aeruginosa at 1 mg/ml after 48 hrs by agar well diffusion method; assay type: functional, organism-based; in short: as §1
Micrococcus luteus [2] = test: Antibacterial activity against Micrococcus luteus after 20 hrs by broth microdilution assay; assay type: functional
In short: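 Two-fold serial dilution in Nutrient Broth No. 2 containing 1% DMSO, from 0.60 mM stocks (sterile water, 1% DMSO, sonicated 30 s). Each well received 10 μL overnight M. luteus culture adjusted to OD 0.817 (of a 1 in 10 dilution), 250 μL final volume. Sealed, incubated 20 h at 37 °C, then OD read. MIC is the lowest concentration with no visible growth by eye.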

`NC[C@H]1O[C@H](O[C@H]2[C@H](O)[C@@H](O[C@H]3O[C@H](CO)[C@@H](O)[C@H](N)[C@H]3O)[C@H](N)C[C@@H]2N)[C@H](O)[C@@H](O)[C@@H]1O` was tested, and the Activity (Micrococcus luteus [1]) was “Active”, the Activity (Escherichia coli) was “Active” and the Activity (Pseudomonas aeruginosa) was “Active”.
`C[C@@H](c1ccccc1)N(CC(N)=O)C(=O)CN(C(=O)CN(CCCCN)C(=O)CN(C(=O)CN(C(=O)CN(CCCCN)C(=O)CN(C(=O)CN(C(=O)CN(CCCCN)C(=O)CN(C(=O)CN(C(=O)CNCCCCN)[C@@H](C)c1ccccc1)[C@@H](C)c1ccccc1)[C@@H](C)c1ccccc1)[C@@H](C)c1ccccc1)[C@@H](C)c1ccccc1)[C@@H](C)c1ccccc1)[C@@H](C)c1ccccc1` (H-[Nlys][Nspe][Nspe][Nlys][Nspe][Nspe][Nlys][Nspe][Nspe][Nlys][Nspe][Nspe]-NH2) gave an MIC (Micrococcus luteus [2]) of 1.5 µM (≈ 2.73 µg/mL).
In the case of `C=C(NC(=O)[C@@H](NC(=O)[C@H](Cc1cnc[nH]1)NC(=O)[C@@H](NC(=O)[C@H](CO)NC(=O)[C@@H]1CS[C@@H](C)[C@@H]2NC(=O)[C@H](C)NC(=O)[C@@H](NC(=O)[C@H](CCCCN)NC(=O)[C@H](CCSC)NC(=O)[C@H](CC(N)=O)NC(=O)[C@@H]3CS[C@@H](C)[C@H](NC(=O)[C@H](CCCCN)NC(=O)[C@@H]4CS[C@@H](C)[C@H](NC(=O)[C@@H]5CSC[C@H](NC(=O)/C(=C/C)NC(=O)[C@@H](N)[C@@H](C)CC)C(=O)N[C@@H]([C@@H](C)CC)C(=O)NC(=C)C(=O)N[C@@H](CC(C)C)C(=O)N5)C(=O)N5CCC[C@H]5C(=O)NCC(=O)N4)C(=O)NCC(=O)N[C@@H](C)C(=O)N[C@@H](CC(C)C)C(=O)N[C@@H](CCSC)C(=O)NCC(=O)N3)[C@H](C)SC[C@H](NC2=O)C(=O)N[C@@H](CC(N)=O)C(=O)N1)[C@@H](C)CC)C(C)C)C(=O)N[C@@H](CCCCN)C(=O)O`, the Activity (Micrococcus luteus [1]) is reported as “Active”, the Activity (Escherichia coli) is reported as “inactive” and the Activity (Pseudomonas aeruginosa) is reported as “inactive”. It also gave an MIC (Micrococcus luteus [2]) of 0.0234 µM (≈ 0.0779 µg/mL).
For `C=C1NC(=O)[C@H]([C@@H](C)CC)NC(=O)[C@@H](NC(=O)/C(=C/C)NC(=O)[C@@H](N)[C@@H](C)CC)CSC[C@@H](C(=O)N[C@@H]2C(=O)N3CCC[C@H]3C(=O)NCC(=O)N[C@H](C(=O)N[C@@H](CCCCN)C(=O)NCc3cn(CCCC[C@H](N)C(=O)NCCOCCOCCOCCOCCC(=O)N[C@H](C(=O)N[C@@H](CC(=O)O)C(=O)N[C@@H](Cc4c[nH]c5ccccc45)C(=O)N[C@@H](CCCCN)C(=O)N[C@@H](CCCCN)C(=O)N[C@@H](CC(C)C)C(=O)N[C@@H](CC(C)C)C(=O)N[C@@H](CC(=O)O)C(=O)N[C@@H](C)C(=O)N[C@@H](C)C(=O)N[C@@H](CCCCN)C(=O)N[C@@H](CCC(N)=O)C(=O)N[C@H](C(=O)N[C@@H](CC(C)C)C(N)=O)[C@@H](C)CC)[C@@H](C)CC)nn3)CS[C@H]2C)NC(=O)[C@H](CC(C)C)NC1=O`, the Activity (Micrococcus luteus [1]) was “Active”, the Activity (Escherichia coli) was “inactive” and the Activity (Pseudomonas aeruginosa) was “inactive”. It also gave an MIC (Micrococcus luteus [2]) of 3 µM (≈ 9.73 µg/mL).
`CC[C@H](C)[C@H](NC(=O)CN)C(=O)NCC(=O)N[C@@H](CCCCN)C(=O)N[C@@H](Cc1ccccc1)C(=O)N[C@@H](CC(C)C)C(=O)N[C@@H](CCCCN)C(=O)N[C@@H](CCCCN)C(=O)N[C@@H](C)C(=O)N[C@@H](CCCCN)C(=O)N[C@@H](CCCCN)C(=O)N[C@@H](Cc1ccccc1)C(=O)NCC(=O)N[C@@H](CCCCN)C(=O)N[C@@H](C)C(=O)N[C@@H](Cc1ccccc1)C(=O)N[C@H](C(=O)N[C@@H](CCCCN)C(=O)N[C@H](C(=O)N[C@@H](CC(C)C)C(=O)N[C@@H](CCCCN)C(=O)N[C@@H](CCCCN)C(N)=O)[C@@H](C)CC)C(C)C` [PEXIGANAN] (H-GIGKFLKKAKKFGKAFVKILKK-NH2) gave an MIC (Micrococcus luteus [2]) of 0.75 µM (≈ 1.86 µg/mL).
`CC[C@H](C)[C@H](N)C(=O)N[C@@H](CC(=O)O)C(=O)N[C@@H](Cc1c[nH]c2ccccc12)C(=O)N[C@@H](CCCCN)C(=O)N[C@@H](CCCCN)C(=O)N[C@@H](CC(C)C)C(=O)N[C@@H](CC(C)C)C(=O)N[C@@H](CC(=O)O)C(=O)N[C@@H](C)C(=O)N[C@@H](C)C(=O)N[C@@H](CCCCN)C(=O)N[C@@H](CCC(N)=O)C(=O)N[C@H](C(=O)N[C@@H](CC(C)C)C(N)=O)[C@@H](C)CC` (H-IDWKKLLDAAKQIL-NH2) was tested, and the Activity (Micrococcus luteus [1]) was “Active”, the Activity (Escherichia coli) was “inactive” and the Activity (Pseudomonas aeruginosa) was “inactive”. For the same compound, the MIC (Micrococcus luteus [2]) was 1.5 µM (≈ 2.48 µg/mL).
For `C#CCNC(=O)[C@H](CCCCN)NC(=O)[C@@H]1CS[C@@H](C)[C@H](NC(=O)[C@@H]2CSC[C@H](NC(=O)/C(=C/C)NC(=O)[C@@H](N)[C@@H](C)CC)C(=O)N[C@@H]([C@@H](C)CC)C(=O)NC(=C)C(=O)N[C@@H](CC(C)C)C(=O)N2)C(=O)N2CCC[C@H]2C(=O)NCC(=O)N1`, the Activity (Micrococcus luteus [1]) was “Active”, the Activity (Escherichia coli) was “inactive” and the Activity (Pseudomonas aeruginosa) was “inactive”. The MIC (Micrococcus luteus [2]) was > 12 µM.
